Converted amounts (≈) assume the structure as drawn. The source made the active and inactive calls. The rule behind the calls is not given here.
Legend:
[1] = tested on: Cell membrane; assay: Disruption of cell membrane potential in Mycobacterium bovis BCG ATCC 35734 at 0.08 uM after 20 mins to 5 days by DiOC2 dye-based fluorescence assay; details: Mycobacterium tuberculosis variant bovis BCG
Summary of the method: (§1)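 Controls were rifampicin 0.08 μM (negative) and CCCP 100 μM (positive). Membrane potential tracked by DiOC2 red/green fluorescence ratio over minutes–hours and days 1–5, versus drug-free cultures. 2–3 independent biological replicates.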

[2] = tested on: Cell membrane; assay: Disruption of cell membrane potential in Mycobacterium bovis BCG ATCC 35734 at 4 times MIC90 after 4 hrs by DiOC2 dye-based fluorescence assay; details: Mycobacterium tuberculosis variant bovis BCG; summary of the method: as §1
[3] = tested on: Cell membrane; assay: Disruption of cell membrane potential in Mycobacterium bovis BCG ATCC 35734 at 4 times MIC90 after 3 days by DiOC2 dye-based fluorescence assay; details: Mycobacterium tuberculosis variant bovis BCG; summary of the method: as §1
[4] = tested on: Mycobacterium tuberculosis variant bovis BCG; assay: Antimycobacterial activity against Mycobacterium bovis BCG ATCC 35734 after 5 days by broth dilution method; assay type: functional; details: ATCC 35734, 120 h
[5] = tested on: Mycobacterium tuberculosis variant bovis BCG; assay: Bactericidal activity against Mycobacterium bovis BCG ATCC 35734 assessed as 1000 fold reduction in CFU after 5 days; assay type: functional; details: ATCC 35734, 120 h, read-out: MBC99.9
Summary of the method: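 BCG ran 5 days at 37°C, 110 rpm; H37Rv ran 7 days at 37°C, 80 rpm. CFU counted on 7H10 agar. MBC99.9 is the 1000-fold CFU reduction versus inoculum at time zero. Average of 2 or more determinations.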

[6] = tested on: Mycobacterium tuberculosis variant bovis BCG; assay: Antimycobacterial activity against Mycobacterium bovis BCG ATCC 35734 after 5 days in absence of glycerol by broth dilution method; assay type: functional; details: ATCC 35734, 120 h
[7] = tested on: Mycobacterium tuberculosis variant bovis BCG; assay: Antimycobacterial activity against Mycobacterium bovis BCG ATCC 35734 after 5 days in presence of 10% FBS by broth dilution method; assay type: functional; details: ATCC 35734, 120 h
[8] = tested on: Mycobacterium tuberculosis variant bovis BCG; assay: Bactericidal activity against Mycobacterium bovis BCG ATCC 35734 at 4 times MIC90 measured at 48 hrs by time kill assay relative to control; assay type: functional, organism-based
Summary of the method: (§2)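 Samples taken at 6, 12, 24 and 48 h, diluted and plated on 7H10 agar for CFU. Three independent biological replicates.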

[9] = tested on: Mycobacterium tuberculosis variant bovis BCG; assay: Bactericidal activity against Mycobacterium bovis BCG ATCC 35734 at 4 times MIC90 measured up to 48 hrs by time kill assay relative to control; assay type: functional; summary of the method: as §2
[10] = tested on: Cell membrane; assay: Disruption of cell membrane potential in Mycobacterium bovis BCG ATCC 35734 at 100 uM after 20 mins to 5 days by DiOC2 dye-based fluorescence assay; details: Mycobacterium tuberculosis variant bovis BCG; summary of the method: as §1
[11] = tested on: Cell membrane; assay: Induction of cell membrane permeabilization in Mycobacterium bovis BCG ATCC 35734 at 4 times MIC90 after 12 hrs by SYTO9/propidium iodide staining-based fluorescence assay; details: Mycobacterium tuberculosis variant bovis BCG
Summary of the method: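 At each time point cells were washed into 0.9% NaCl at OD600 = 0.5 and stained with SYTO 9 and PI for 15 min at 37°C in the dark. Green (488/530 nm) and red (488/630 nm) fluorescence read. G/R ratio scaled between drug-free (0%) and 5% SDS (100%). Three biological replicates.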

| Structure (SMILES) | MIC50 [4] [µM] | MIC90 [4] [µM] | MBC [5] [µM] | MIC50 [6] [µM] | MIC50 [7] [µM] | other results |
| --- | --- | --- | --- | --- | --- | --- |
| CO[C@H]1/C=C/O[C@@]2(C)Oc3c(C)c(O)c4c(O)c(c(/C=N/N5CCN(C)CC5)c(O)c4c3C2=O)NC(=O)/C(C)=C\C=C\[C@H](C)[C@H](O)[C@@H](C)[C@@H](O)[C@@H](C)[C@H](OC(C)=O)[C@@H]1C | – | – | – | – | – | Activity [1]: inactive |
| CCCCCCCCn1cc(CN2CCCCCC2)c2c(F)cccc21 | – | – | – | – | – | Activity [2]: inactive; Activity [3]: Active |
| CCCCCCCCn1cc(CN2CCC3(CC2)OCCO3)c2ccc(OC)cc21 | 2 (≈ 0.829 µg/mL) | 4 (≈ 1.66 µg/mL) | 3 to 6 (≈ 1.24 to 2.49 µg/mL) | 1.6 (≈ 0.663 µg/mL) | 1.1 | Activity [8]: inactive |
| CCCCCCCCn1cc(CN2CCC3(CC2)OCCS3)c2ccc(OC)cc21 | 0.6 (≈ 0.258 µg/mL) | 0.8 (≈ 0.345 µg/mL) | 0.8 to 1.6 (≈ 0.345 to 0.689 µg/mL) | 0.37 (≈ 0.159 µg/mL) | 0.32 | – |
| NNC(=O)c1ccncc1 [ISONIAZID] | – | – | – | – | – | fold change (FC) [9]: >100 |
| CCCCCCCCn1cc(CN2CCC3(CC2)SCCCS3)c2ccc(OC)cc21 | 0.4 (≈ 0.184 µg/mL) | 0.8 (≈ 0.369 µg/mL) | 0.8 to 1.6 (≈ 0.369 to 0.737 µg/mL) | 0.43 (≈ 0.198 µg/mL) | 0.48 | – |
| N#CC(C#N)=NNc1cccc(Cl)c1 | – | – | – | – | – | Activity [10]: Active |
| CCCCCCCCn1cc(CN2CCC3(CC2)SCCS3)c2ccc(OC)cc21 | 0.5 (≈ 0.223 µg/mL) | 0.8 (≈ 0.357 µg/mL) | 0.8 to 1.6 (≈ 0.357 to 0.715 µg/mL) | 0.27 (≈ 0.121 µg/mL) | 0.28 | – |
| CCCCCCCCn1cc(CN2CCC3(CC2)OCCCS3)c2ccc(OC)cc21 | 0.4 (≈ 0.178 µg/mL) | 0.8 (≈ 0.356 µg/mL) | 0.4 to 1.6 (≈ 0.178 to 0.711 µg/mL) | 0.41 (≈ 0.182 µg/mL) | 0.6 | Activity [11]: Active; fold change (FC) [9]: >100 |
| CCCCCCCCn1cc(CN2CCC3(CC2)OCCCO3)c2cc([N+](=O)[O-])ccc21 | 7 (≈ 3.11 µg/mL) | 18 (≈ 7.98 µg/mL) | – | – | – | – |
| CCCCCCCCn1cc(CN2CCC3(CC2)OCCCO3)c2c([N+](=O)[O-])cccc21 | 10 (≈ 4.44 µg/mL) | 25 (≈ 11.1 µg/mL) | – | – | – | – |
| COc1ccc2c(CN3CCC4(CC3)OCCO4)cn(CCCOc3ccccc3)c2c1 | 3 (≈ 1.31 µg/mL) | 10 (≈ 4.37 µg/mL) | – | – | – | – |
| CCCCCCCCn1cc(CN2CCC3(CC2)OCCCO3)c2ccc(OC(C)C)cc21 | 0.6 (≈ 0.274 µg/mL) | 1.6 (≈ 0.731 µg/mL) | – | – | – | – |
| CCCCCCCCn1cc(CNC2CCC(=O)CC2)c2ccc(OC)cc21 | 15 (≈ 5.77 µg/mL) | 24 (≈ 9.23 µg/mL) | – | – | – | – |
| CCCCCCCCn1cc(CN2CCC3(CC2)OCCCO3)c2ccc(OC)cc21 | 0.3 (≈ 0.129 µg/mL) | 0.8 (≈ 0.343 µg/mL) | 0.8 to 1.6 (≈ 0.343 to 0.686 µg/mL) | 0.35 (≈ 0.15 µg/mL) | 0.33 | fold change (FC) [9]: >100 |
| COc1ccc2c(CN3CCCCC3)cn(C/C=C/c3ccccc3)c2c1 | 31 (≈ 11.2 µg/mL) | 49 (≈ 17.7 µg/mL) | – | – | – | – |
| CCCCCCCCn1cc(CN2CC3C(C2)C3(F)F)c2ccc(OC)cc21 (stereo not drawn) | 21 (≈ 8.2 µg/mL) | 50 (≈ 19.5 µg/mL) | – | – | – | – |
